We go through 11 compounds from ChEMBL document CHEMBL1126550, “Nanomolar-affinity, non-peptide oxytocin receptor antagonists” (J Med Chem, 1993).

Test [1] addresses T1, Oxytocin receptor (Homo sapiens, UniProt P30559).
T1 sequence (P30559 whole entry): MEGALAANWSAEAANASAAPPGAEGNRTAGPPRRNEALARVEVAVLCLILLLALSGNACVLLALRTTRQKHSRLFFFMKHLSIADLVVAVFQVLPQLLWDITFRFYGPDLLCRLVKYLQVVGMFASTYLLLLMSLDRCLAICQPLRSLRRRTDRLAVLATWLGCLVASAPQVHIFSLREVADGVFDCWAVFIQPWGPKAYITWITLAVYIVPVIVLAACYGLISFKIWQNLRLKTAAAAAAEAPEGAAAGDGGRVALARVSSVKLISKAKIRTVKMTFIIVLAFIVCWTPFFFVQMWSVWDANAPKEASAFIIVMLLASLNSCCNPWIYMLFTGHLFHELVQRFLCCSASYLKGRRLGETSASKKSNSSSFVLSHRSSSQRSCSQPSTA
Nature of the test: Tested against human uterine OT receptor.

The target in test [2] is T2, Oxytocin receptor (Rattus norvegicus, UniProt P70536).
T2 sequence (P70536 whole entry): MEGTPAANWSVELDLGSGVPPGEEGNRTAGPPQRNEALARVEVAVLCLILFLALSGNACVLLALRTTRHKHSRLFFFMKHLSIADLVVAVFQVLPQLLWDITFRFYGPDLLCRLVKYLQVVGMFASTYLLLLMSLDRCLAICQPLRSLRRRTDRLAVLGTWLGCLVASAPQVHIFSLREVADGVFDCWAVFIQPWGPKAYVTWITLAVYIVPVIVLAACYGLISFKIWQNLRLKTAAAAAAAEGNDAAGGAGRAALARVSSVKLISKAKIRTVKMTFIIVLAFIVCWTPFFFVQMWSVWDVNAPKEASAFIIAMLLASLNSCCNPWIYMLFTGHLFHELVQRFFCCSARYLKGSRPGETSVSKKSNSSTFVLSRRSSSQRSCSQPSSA
The test can be described thus: Inhibition of radioligand [3H]oxytocin binding at the oxytocin (OT) receptor in rat uterine tissue. A digest of the protocol:
(§1)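 Uteri taken from rats given diethylstilbestrol dipropionate (0.3 mg/kg ip, 18–24 h before), crude membranes. 1 nM [3H]OT (30–60 Ci/mmol), equilibrium 60 min at 22 °C in 50 mM Tris-HCl, 5 mM MgCl2, 0.1% BSA, pH 7.4. Nonspecific binding with 1 mM unlabeled OT. Filtered on glass fiber. Initial single-concentration screen, then IC50 from seven concentrations by linear regression.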

For test [3], the target named is T2, Oxytocin receptor. Nature of the test: Tested against rat uterine OT receptor. A digest of the protocol:
as §1

Test [4] has as its system Rattus norvegicus. The test can be described thus: Tested for inhibition of OT-stimulated uterine activity in the rat after an intravenous dose. The class given is functional.
The species entered for test [5] is Rattus norvegicus. The test can be described thus: Tested for antagonistic activity in isolated rat uterus. The class given is functional. The following applies: read-out: pA2 (converted).
Another test addresses Vasopressin V1 receptor (Rattus norvegicus, UniProt P48974+P30560). The test can be described thus: Inhibition of radioligand [3H]AVP binding to the vasopressin V1 receptor in rat liver tissue. A digest of the protocol: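 Crude membranes from male rat liver (V1 sites) competed with 1 nM [3H]AVP (80–90 Ci/mmol). Equilibrium 30 min, 30 °C, buffer 100 mM Tris-HCl, 5 mM MgCl2, 0.1% BSA, 50 μM PMSF, 50 μg/mL bacitracin, pH 8.0. 10 μM unlabeled AVP for nonspecific binding. Filtration through glass-fiber filters. IC50 from linear regression over seven concentrations.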

The target in a further test is Vasopressin V2 receptor (Rattus norvegicus, UniProt Q00788). The test can be described thus: Inhibition of radioligand [3H]-AVP binding to the vasopressin V2 receptor in rat kidney tissue. A digest of the protocol:
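[3H]AVP (80–90 Ci/mmol) at 2 nM competed on crude membranes from male rat kidney medulla (V2 sites). Equilibrium 30 min at 30 °C in 100 mM Tris-HCl, 5 mM MgCl2, 0.1% BSA, 50 μM PMSF, 50 μg/mL bacitracin, pH 8.0. Nonspecific binding with 10 μM unlabeled AVP. Glass-fiber filtration. IC50 by linear regression of % inhibition vs log concentration, seven concentrations.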

Chain of Vasopressin V2 receptor (Q00788 whole entry): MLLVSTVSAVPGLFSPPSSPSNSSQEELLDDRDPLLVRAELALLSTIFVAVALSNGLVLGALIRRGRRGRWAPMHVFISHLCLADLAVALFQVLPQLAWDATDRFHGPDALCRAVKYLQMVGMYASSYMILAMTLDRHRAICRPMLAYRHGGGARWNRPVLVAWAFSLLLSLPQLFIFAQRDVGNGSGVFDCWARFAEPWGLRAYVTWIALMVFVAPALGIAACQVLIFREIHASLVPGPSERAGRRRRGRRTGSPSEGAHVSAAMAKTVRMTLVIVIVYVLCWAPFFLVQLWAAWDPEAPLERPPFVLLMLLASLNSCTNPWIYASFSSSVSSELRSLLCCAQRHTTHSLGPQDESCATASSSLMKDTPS

For orientation: Ki means a dissociation constant, usually derived from enzyme kinetics or from competition with a known ligand. A lower Ki goes with a stronger hold on the target. The IC50 is the concentration that gives 50% inhibition. A low value points to greater potency in that assay. Consider `CC1(C)[C@@H]2CC[C@@]1(CS(=O)(=O)N1CCC3(CCc4ccccc43)CC1)[C@@H](NC(=O)Cc1c[nH]cn1)C2`, for which the Ki is 61 nM on Oxytocin receptor [1] and 26 nM on Oxytocin receptor [3]. For the same compound, the IC50 at Oxytocin receptor [2] was 52 nM; on Vasopressin V1 receptor it was 5600 nM; at Vasopressin V2 receptor, 17000 nM. In addition, in the test on Rattus norvegicus [4], the AD50 was found to be 1.5 mg/kg. Further, the Kb in the test listed under Rattus norvegicus [5] is 11.7 nM.

In the case of `CC(=O)N[C@H]1C[C@H]2CC[C@]1(CS(=O)(=O)N1CCC3(CCc4ccccc43)CC1)C2(C)C`, the values for the IC50 on Oxytocin receptor [2], on Vasopressin V1 receptor and at Vasopressin V2 receptor were 390 nM, 7600 nM and 26000 nM, respectively.

Take `CC1(C)[C@@H]2CC[C@@]1(CS(=O)(=O)N1CCC3(C=Cc4ccccc43)CC1)[C@@](O)(CNC(=O)c1ccccn1)C2`: the IC50 stood at 180 nM on Oxytocin receptor [2], 1100 nM at Vasopressin V1 receptor and 3600 nM at Vasopressin V2 receptor.

As for `CC1(C)[C@@H]2CC[C@@]1(CS(=O)(=O)N1CCC3(CCc4ccccc43)CC1)[C@@H](NC(=O)CN1CC[C@H](N)C1=O)C2`, the IC50 at Oxytocin receptor [2] turned out to be 61 nM; at Vasopressin V1 receptor it was 2700 nM; at Vasopressin V2 receptor, 8400 nM.

For `CC1(C)[C@@H]2CC[C@@]1(CS(=O)(=O)N1CCC3(CCc4ccccc43)CC1)[C@@H](NC(=O)[C@H](N)CCC(N)=O)C2`, the figures for the IC50 on Oxytocin receptor [2], at Vasopressin V1 receptor and at Vasopressin V2 receptor were 12 nM, 2300 nM and 5100 nM, respectively.

In the case of `CC1(C)[C@@H]2CC[C@@]1(CS(=O)(=O)N1CCC3(CCc4ccccc43)CC1)[C@@H](N1C(=O)CN(Cc3c[nH]cn3)C1=O)C2`, the half-maximal inhibitory concentration (IC50) on Oxytocin receptor [2] stood at 12 nM; at Vasopressin V1 receptor, 370 nM; at Vasopressin V2 receptor, 940 nM.

As for `CNC1CCN([C@H]2C[C@H]3CC[C@]2(CS(=O)(=O)N2CCC4(CCc5ccccc54)CC2)C3(C)C)C1=O` (some centres not stated), the IC50 on Oxytocin receptor [2] amounted to 210 nM; on Vasopressin V1 receptor, 4700 nM; on Vasopressin V2 receptor it was 12000 nM.

In the case of `CC1(C)[C@@H]2CC[C@@]1(CS(=O)(=O)N1CCC3(C=Cc4ccccc43)CC1)[C@@](O)(CNC(=O)Cc1ccncc1)C2`, the IC50 on Oxytocin receptor [2] was determined as 35 nM; at Vasopressin V1 receptor it was 480 nM; on Vasopressin V2 receptor, 5100 nM.

As for `CC1(C)[C@H]2CC[C@]1(CS(=O)(=O)N1CCC3(CCc4ccccc43)CC1)[C@H](NC(=O)Cc1c[nH]cn1)C2`, the half-maximal inhibitory concentration (IC50) on Oxytocin receptor [2] was 1200 nM; on Vasopressin V1 receptor, greater than 3000 nM; at Vasopressin V2 receptor it was greater than 3000 nM.

With `CC(C(=O)N[C@H]1C[C@H]2CC[C@]1(CS(=O)(=O)N1CCC3(CCc4ccccc43)CC1)C2(C)C)c1cn(C)cn1` (some centres not stated), the IC50 at Oxytocin receptor [2] is 60 nM; at Vasopressin V1 receptor, 3000 nM; on Vasopressin V2 receptor, greater than 3000 nM.

`CC1(C)[C@@H]2CC[C@@]1(CS(=O)(=O)N1CCC3(C=Cc4ccccc43)CC1)[C@@](O)(CNC(=O)C(CCS(C)(=O)=O)NC(=O)Cc1c[nH]cn1)C2` (some centres not stated): the IC50 was 7.6 nM at Oxytocin receptor [2], 310 nM on Vasopressin V1 receptor and 2500 nM on Vasopressin V2 receptor.
